Data set [1] can be described thus: Inhibition of refolded MDH (unknown origin) preincubated with Escherichia coli GroEL/GroES for 45 mins in absence of compound followed by compound addition and measured for 20 to 35 mins by spectrometric analysis.
The test system of data set [2] is Pseudomonas aeruginosa. Briefly: Antibacterial activity against Pseudomonas aeruginosa ATCC 10145 after 24 hrs by bacterial proliferation assay. The class given is functional, organism-based. Conditions: ATCC 10145, 24 h. Summed up:
(§1)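 Bacterial growth inhibition in liquid culture. The highest concentration tested was 100 µM. The mean was back-calculated from the average log value. Values above the top concentration were set 0.1 log unit higher.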

Data set [3] has as its system Staphylococcus aureus. Briefly: Antibacterial activity against Staphylococcus aureus ATCC 25923 after 6 to 8 hrs by bacterial proliferation assay. Type of data set: functional, organism-based.
The test system of data set [4] is HEK293. Briefly: Cytotoxicity against HEK293 cells assessed as reduction in cell viability after 48 hrs by Alamar Blue reporter assay. Conditions: human, hek293, 48 h. Background: The colour change of resazurin is a common sign of viable cells or microbes.
Data set [5] concerns Enterococcus faecium. Briefly: Antibacterial activity against Enterococcus faecium ATCC 19434 after 24 hrs by bacterial proliferation assay. The class given is functional, organism-based. Particulars: ATCC 19434, 24 h.
Data set [6] concerns Klebsiella pneumoniae. In words: Antibacterial activity against Klebsiella pneumoniae ATCC 13883 after 6 to 8 hrs by bacterial proliferation assay. Type of data set: functional, organism-based. Summed up:
as §1

The test system of data set [7] is Enterobacter cloacae. In words: Antibacterial activity against Enterobacter cloacae subsp. cloacae ATCC 13047 after 24 hrs by bacterial proliferation assay. Particulars: subsp. cloacae ATCC 13047, 24 h. Type of data set: functional, organism-based. The gist of the method:
as §1

The test system of data set [8] is Staphylococcus aureus. In words: Antibacterial activity against methicillin-resistant Staphylococcus aureus ATCC BAA-44 after 6 to 8 hrs by bacterial proliferation assay. The class given is functional, organism-based.
For data set [9], the system named is Acinetobacter baumannii. Briefly: Antibacterial activity against Acinetobacter baumannii ATCC 19606 after 24 hrs by bacterial proliferation assay. Type of data set: functional, organism-based. Conditions: ATCC 19606 = CIP 70.34 = JCM 6841, 24 h. Summed up: as §1
Data set [10] concerns the target T1, E. coli GroEL/ES (Escherichia coli, UniProt P0A6F5). Briefly: Inhibition of Escherichia coli GroEL expressed in Escherichia coli DH5alpha/Escherichia coli GroES expressed in Escherichia coli BL21 (DE3) assessed as reduction in GroEL/GroES-mediated denatured rhodanese refolding after 45 mins by spectrometric analysis. The gist of the method: (§2)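 Uses E. coli GroEL/ES with a denatured MDH or rhodanese reporter. GroEL first forms a binary complex with the denatured reporter. Refolding is started by adding ATP and GroES, then reporter enzyme activity is read. DMSO is the negative control. IC50 values from replicate curves are log-averaged after ROUT outlier screening.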

For data set [11], the target named is HSP60/HSP10 (Homo sapiens, UniProt P10809). In words: Inhibition of human N-terminal octa-His-tagged HSP60 expressed in Escherichia coli Rosetta(DE3) pLysS/human HSP10 expressed in Escherichia coli Rosetta(DE3) assessed as reduction in HSP60/HSP10-mediated denatured MDH refolding after 40 to 60 mins by spectrometric analysis. The gist of the method:
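Human HSP60/10 refolding of denatured MDH, run the same way as the GroEL/ES-dMDH assay. A binary complex of chaperonin and denatured MDH is formed, and refolding is started with ATP and HSP10. MDH activity is the read-out. DMSO is the negative control. IC50 values from replicate curves are log-averaged after ROUT outlier screening.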

Data set [12] has as its target T2, Thiosulfate sulfurtransferase (Homo sapiens, UniProt Q16762).
T2 sequence (Q16762 whole entry): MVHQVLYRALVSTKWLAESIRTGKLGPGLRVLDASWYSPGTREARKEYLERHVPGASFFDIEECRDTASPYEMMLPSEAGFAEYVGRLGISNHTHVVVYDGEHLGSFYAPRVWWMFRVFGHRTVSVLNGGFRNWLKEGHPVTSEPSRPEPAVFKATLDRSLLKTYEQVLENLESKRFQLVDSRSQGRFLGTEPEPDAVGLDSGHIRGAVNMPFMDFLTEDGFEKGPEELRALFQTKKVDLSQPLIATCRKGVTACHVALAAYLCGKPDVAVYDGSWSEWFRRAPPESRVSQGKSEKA
In words: Inhibition of refolded rhodanese (unknown origin) preincubated with Escherichia coli GroEL/GroES for 60 mins in absence of compound followed by compound addition by spectrometric analysis.

The target in data set [13] is T1, E. coli GroEL/ES. Briefly: Inhibition of Escherichia coli GroEL expressed in Escherichia coli DH5alpha/Escherichia coli GroES expressed in Escherichia coli BL21 (DE3) assessed as reduction in GroEL/GroES-mediated denatured MDH refolding after 20 to 40 mins by spectrometric analysis. The gist of the method: as §2
Data set [14] can be described thus: Cytotoxicity against human THLE3 cells assessed as reduction in cell viability after 48 hrs by Alamar Blue reporter assay. Conditions: 48 h.
Where [15] appears, read: Staphylococcus aureus, ATCC BAA-44.

These results are taken from ChEMBL document CHEMBL4266041, “Hydroxybiphenylamide GroEL/ES Inhibitors Are Potent Antibacterials against Planktonic and Biofilm Forms of Staphylococcus aureus” (J Med Chem, 2018).

Some results are limits rather than exact numbers.

T1 sequence (P0A6F5 whole entry, looked up): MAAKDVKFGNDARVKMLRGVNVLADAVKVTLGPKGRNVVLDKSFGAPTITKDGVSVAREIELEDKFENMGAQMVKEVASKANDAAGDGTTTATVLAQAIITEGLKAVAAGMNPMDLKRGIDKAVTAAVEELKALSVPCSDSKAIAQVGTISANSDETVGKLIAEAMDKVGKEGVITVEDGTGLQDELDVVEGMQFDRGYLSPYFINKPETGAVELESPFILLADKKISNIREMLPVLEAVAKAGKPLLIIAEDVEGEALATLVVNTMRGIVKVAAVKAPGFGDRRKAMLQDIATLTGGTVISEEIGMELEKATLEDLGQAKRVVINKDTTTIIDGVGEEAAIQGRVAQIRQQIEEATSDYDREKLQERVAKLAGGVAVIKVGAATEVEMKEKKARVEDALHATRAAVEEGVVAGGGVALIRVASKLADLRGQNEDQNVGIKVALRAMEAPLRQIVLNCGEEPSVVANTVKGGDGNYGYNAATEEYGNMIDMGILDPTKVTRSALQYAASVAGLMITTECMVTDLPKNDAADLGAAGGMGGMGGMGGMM
Chain of HSP60/HSP10 (P10809 whole entry): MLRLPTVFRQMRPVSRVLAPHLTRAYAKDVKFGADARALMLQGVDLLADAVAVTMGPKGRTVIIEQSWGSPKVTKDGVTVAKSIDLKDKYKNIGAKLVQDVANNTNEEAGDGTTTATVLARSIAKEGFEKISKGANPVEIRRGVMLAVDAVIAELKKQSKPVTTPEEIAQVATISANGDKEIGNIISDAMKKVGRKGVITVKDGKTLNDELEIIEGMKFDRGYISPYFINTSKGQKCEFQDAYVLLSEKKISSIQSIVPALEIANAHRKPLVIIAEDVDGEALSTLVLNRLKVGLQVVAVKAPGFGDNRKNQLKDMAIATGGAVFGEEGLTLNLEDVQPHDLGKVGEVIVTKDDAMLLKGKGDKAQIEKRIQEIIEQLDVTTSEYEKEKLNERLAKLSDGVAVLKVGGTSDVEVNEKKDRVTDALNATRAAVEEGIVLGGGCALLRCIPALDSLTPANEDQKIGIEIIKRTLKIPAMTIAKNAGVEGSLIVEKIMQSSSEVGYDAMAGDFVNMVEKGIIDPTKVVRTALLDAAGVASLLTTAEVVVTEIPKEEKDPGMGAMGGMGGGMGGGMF
Chain of HSP60/HSP10 (P61604 whole entry, further chain): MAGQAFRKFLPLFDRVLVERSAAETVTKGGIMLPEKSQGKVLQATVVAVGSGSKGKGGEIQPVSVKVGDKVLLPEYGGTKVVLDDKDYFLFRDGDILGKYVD

In general, IC50 refers to the concentration at which inhibition is half-maximal. What is called EC50 is the concentration at which the effect is half-maximal. Read a low EC50 as greater potency. The term CC50 denotes the concentration that lowers cell viability or growth by half. Take `COc1c(Br)cccc1C(=O)Nc1ccccc1`: the IC50 in data set [1] is > 63 µM; in data set [10] it was > 100 µM; in data set [11], > 100 µM; in [12], > 100 µM; in data set [13], > 100 µM. Also, the EC50 in data set [2], in data set [3], in [5], in data set [6], in [7] and in data set [8] (setting [15]) was > 100 µM throughout. For the same compound, the EC50 in data set [9] was > 100 µM. Besides, the CC50 in data set [4] and in data set [14] was > 100 µM each time.
In the case of `O=C(Nc1ccccc1)c1cc(Br)ccc1O`, the IC50 is > 63 µM in data set [1]; > 100 µM in [10]; > 100 µM in data set [11]; > 100 µM in data set [12]; > 100 µM in data set [13]. Moreover, the EC50 in [2] is > 100 µM; in data set [3], 2.8 µM; in data set [5], > 100 µM; in data set [6], 78 µM; in data set [7] it was > 100 µM; in [8] (setting [15]), 4.1 µM. In data set [9], the EC50 was > 100 µM. Also, the CC50 in [4] worked out at 35 µM; in data set [14], 16 µM.
For `O=C(Nc1ccc(Sc2nc3ccccc3s2)c(Cl)c1)c1cc(Br)cc(Br)c1`, the IC50 in data set [1] was > 63 µM; in data set [10], > 100 µM; in data set [11], > 100 µM; in data set [12], > 100 µM; in data set [13] it was > 100 µM. Further, the EC50 in data set [2], in data set [3], in [5], in data set [6], in [7] and in [8] (setting [15]) was > 100 µM throughout. For the same compound, the EC50 in [9] is > 100 µM. The CC50 in data set [4] and in data set [14] was > 100 µM each time.
In the case of `O=C(Nc1ccc(Sc2nc3ccccc3s2)cc1)c1cc(Br)cc(Br)c1`, the IC50 was > 63 µM in data set [1]; > 100 µM in data set [10]; > 100 µM in [11]; > 100 µM in data set [12]; > 100 µM in data set [13]. Moreover, the EC50 in data set [2], in data set [3], in [5], in data set [6], in [7] and in [8] (setting [15]) was > 100 µM each time. In addition, the EC50 in [9] is > 100 µM. Further, the CC50 in data set [4] and in data set [14] was > 100 µM throughout.
Turning to `O=C(Nc1cccc(Cl)c1)c1cccc(Br)c1O`, the IC50 is > 63 µM in [1]; > 100 µM in [10]; > 100 µM in data set [11]; > 100 µM in data set [12]; > 100 µM in data set [13]. Besides, the EC50 in data set [2] was > 100 µM; in data set [3], 1.3 µM; in [5], > 100 µM; in data set [6], > 100 µM; in data set [7] it was > 100 µM; in [8] (setting [15]) it was 2 µM. The EC50 in [9] was > 100 µM. Further, the CC50 in [4] worked out at 32 µM; in data set [14], 16 µM.
Consider `COc1ccc(Br)cc1C(=O)Nc1ccccc1`, for which the half-inhibitory concentration (IC50) was > 63 µM in data set [1]; > 100 µM in [10]; > 100 µM in data set [11]; > 100 µM in data set [12]; > 100 µM in [13]. Also, the EC50 in data set [2], in data set [3], in data set [5], in data set [6], in data set [7] and in data set [8] (setting [15]) was > 100 µM each time. Moreover, the EC50 in [9] was > 100 µM. Also, the CC50 in [4] and in data set [14] was > 100 µM each time.
Take `CC1(C)S[C@@H]2[C@H](NC(=O)[C@H](N)c3ccccc3)C(=O)N2[C@H]1C(=O)O` [AMPICILLIN]: the IC50 was > 63 µM in data set [1]; > 100 µM in data set [10]; > 100 µM in [11]; > 100 µM in [12]; > 100 µM in data set [13]. The EC50 in data set [2] is > 100 µM; in data set [3] it was 0.19 µM; in [5], 6.9 µM; in data set [6], > 100 µM; in data set [7] it was > 100 µM; in [8] (setting [15]) it was > 100 µM. Further, the half-maximal effective concentration (EC50) in data set [9] was > 100 µM. The CC50 in data set [4] and in [14] was > 100 µM in each case.
With `COc1c(Br)cccc1C(=O)Nc1ccc(Sc2nc3ccccc3s2)cc1`, the IC50 in data set [1] is > 63 µM; in [10] it was > 100 µM; in data set [11], > 100 µM; in data set [12], > 100 µM; in [13], > 100 µM. Further, the EC50 in data set [2], in [3], in data set [5], in data set [6], in data set [7] and in data set [8] (setting [15]) was > 100 µM throughout. Moreover, in [9], the concentration for a half-maximal effect (EC50) was > 100 µM. Moreover, the CC50 in data set [4] and in [14] was > 100 µM throughout.
Turning to `O=C(Nc1ccc(Oc2ccc(Cl)cc2)c(Cl)c1)c1cc(I)cc(I)c1O` [RAFOXANIDE], the IC50 in data set [1] is 25 µM; in [10] it was 2.2 µM; in data set [11], 2.8 µM; in data set [12], > 100 µM; in data set [13], 4.3 µM. The EC50 in data set [2] was > 100 µM; in data set [3] it was 0.32 µM; in [5], 0.99 µM; in data set [6], > 100 µM; in data set [7] it was 40 µM; in [8], 0.34 µM. This compound had an EC50 in [9] of 31 µM. Further, the CC50 is > 100 µM in [4] and 24 µM in [14].
On to `O=C(Nc1cccc(Cl)c1)c1ccccc1`, for which the IC50 in [1] was > 63 µM; in data set [10], > 100 µM; in data set [11], > 100 µM; in [12], > 100 µM; in data set [13], > 100 µM. Besides, the EC50 in data set [2], in [3], in [5], in [6], in [7] and in [8] (setting [15]) was > 100 µM each time. For the same compound, the EC50 in data set [9] is > 100 µM. Besides, the CC50 in data set [4] and in data set [14] was > 100 µM in each case.
Regarding `COc1ccc(Br)cc1C(=O)Nc1ccc(Sc2nc3ccccc3s2)c(Cl)c1`, the IC50 was > 63 µM in data set [1]; > 100 µM in data set [10]; > 100 µM in [11]; > 100 µM in data set [12]; > 100 µM in [13]. Besides, the 50% effective concentration (EC50) in [2], in [3], in data set [5], in data set [6], in data set [7] and in [8] (setting [15]) was > 100 µM in each case. In addition, the EC50 in data set [9] was > 100 µM. For the same compound, the CC50 in data set [4] and in data set [14] was > 100 µM throughout.
As for `O=C(Nc1ccc(Sc2nc3ccccc3s2)cc1)c1cc(Br)ccc1O`, the IC50 was > 63 µM in data set [1]; 30 µM in [10]; > 100 µM in data set [11]; > 100 µM in data set [12]; 38 µM in data set [13]. Moreover, the EC50 is > 100 µM in data set [2]; 0.12 µM in data set [3]; 19 µM in [5]; > 100 µM in [6]; > 100 µM in [7]; 0.14 µM in data set [8] (setting [15]). Besides, the EC50 in data set [9] is > 100 µM. Besides, the values for the CC50 in data set [4] and in data set [14] were 42 µM and 12 µM, respectively.
